Screening results: PubChem BioAssay, several laboratories
Sampled rows, rich in hits. Any-hit rate of the full collection: about 2%.
SR-BI uptake up = activators of SR-BI mediated HDL lipid uptake; CHO ldlA[mSR-BI] cells, DiI-HDL uptake fluorescence, 3 h; 100 = double the neutral-control signal; activation, % at 12.5 µM; 320,000 compounds, 0.096% hits; AID 504775;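 active = mean replicate activation of at least 60% and every replicate at or above 60%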;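 also: 0% = median plate neutral-control signal and 100% = twice that signal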
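Assay system: LDL receptor-deficient CHO ldlA cells overexpressing murine SR-BI / Medium: BSA-supplemented, HEPES-buffered Ham's F12, pH 7.4 / Probe or stimulus: DiI-labelled HDL at 10 µg/mL final / Timing: compound with DiI-HDL co-incubation, 3 h at 37 °C / Technique: bottom-read cell fluorescence after medium removal, ex 550/em 595 nm / Measure: HDL uptake via cellular fluorescence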
SR-BI HDL uptake = blocks mouse SR-BI lipid uptake from DiI-HDL | ldlA[mSR-BI] CHO cells, DiI-HDL uptake fluorescence, 3 h | inhibition, % at 12.5 µM | 320,000 compounds, 0.96% hits;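 active = mean replicate inhibition of at least 70% and a set share of replicates each scoring 70 or more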;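 also: 0% = median of neutral control wells and 100% = median of positive control wells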
sPLA2-III inh = Inhibits HGIII-sPLA2 liposome hydrolysis, primary screen; Q9NZ20; QFRET BODIPY PC-A2 liposome hydrolysis, fluorescence; inhibition, % at 12.2 µM; 370,000 compounds, 0.56% hits; AID 743126;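 active = inhibition above mean plus 3 SD of compounds lying within the high and low control bounds, cut at about 19% in these data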;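 also: 0% = median of test compound wells and 100% = no enzyme DMSO wells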
Target sequence (Q9NZ20 whole entry, looked up): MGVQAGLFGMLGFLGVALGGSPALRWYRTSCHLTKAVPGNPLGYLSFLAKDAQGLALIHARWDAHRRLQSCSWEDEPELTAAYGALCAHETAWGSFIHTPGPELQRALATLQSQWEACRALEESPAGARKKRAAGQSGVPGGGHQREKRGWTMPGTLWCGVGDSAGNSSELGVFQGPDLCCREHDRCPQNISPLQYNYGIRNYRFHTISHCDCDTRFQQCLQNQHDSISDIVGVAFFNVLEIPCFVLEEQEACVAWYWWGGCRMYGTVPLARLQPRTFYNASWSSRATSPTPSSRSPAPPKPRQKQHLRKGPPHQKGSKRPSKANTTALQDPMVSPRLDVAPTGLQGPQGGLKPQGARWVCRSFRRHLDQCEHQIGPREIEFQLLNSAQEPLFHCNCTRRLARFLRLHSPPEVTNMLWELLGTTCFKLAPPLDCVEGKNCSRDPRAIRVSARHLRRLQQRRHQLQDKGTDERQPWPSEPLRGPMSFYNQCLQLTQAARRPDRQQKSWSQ
ARNT-TACC3 inh = disruptors of human ARNT/TACC3 interaction. Q9Y6A5. AlphaScreen His-ARNT PAS-B/GST-TACC3 binding, luminescence; TACC3 fragment carries E629A point mutation. inhibition, % at 9.99 µM. 390,000 compounds, 0.66% hits. AID 623870;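 active = mean inhibition of replicates at least 50% and at least half of replicates each reaching 50%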;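 also: 0% = complete ARNT plus TACC3 wells and 100% = ARNT alone without TACC3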
NSD2 HMT inh = blocks human histone methyltransferase NSD2. O96028. NSD2 peptide methylation, AlphaScreen, 120 min. inhibition, % at 12.5 µM. 310,000 compounds, 0.54% hits. AID 743445; in the data active = inhibition above about 50%
Xi reactivation = activators of X-chromosome reactivation in mouse fibroblasts; XiGFP mouse fibroblasts, % GFP-positive cells imaging, 3 d; cells co-treated with 5-aza-dC sensitizer; scaled so ellipticine positive control = 100%; activation, % at 7.58 µM; 360,000 compounds, 0.055% hits;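 active = mean normalized replicate activation at least 10% and every replicate at or above 10%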;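 also: 0% = median of on-plate neutral control wells and 100% = ellipticine 6 µM median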
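Material: XiGFP fibroblasts, SV40-immortalized; Buffer or medium: DMEM containing 5-aza-dC; Compound dosing: single point; Times: 3 days compound exposure.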
sPLA2 confirm = human GIII-sPLA2 inhibition, confirmation. shares compounds with sPLA2-III inh. recombinant hGIII-sPLA2, BODIPY PC-A2 QFRET fluorescence. inhibition, % at 12.2 µM. 2,000 compounds, 34% hits. AID 743280;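 active = mean inhibition across triplicates above the hit cutoff set in the earlier primary screen, cut at about 19% in these data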;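 also: 0% = enzyme with DMSO and 100% = DMSO wells lacking enzyme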
BODIPY interf = 535nm fluorescence interference, HGIII-sPLA2 counter-screen; shares compounds with sPLA2-III inh; BODIPY FL product fluorescence interference, QFRET; inhibition, % at 12.2 µM; 2,000 compounds, 8.5% hits; AID 743282;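 active = average inhibition above the solvent-only control mean plus 3 SD, cut at about 6% in these data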;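 also: 0% = DMSO with substrate plus product and 100% = DMSO with substrate alone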
BODIPY interf DR = 535nm optical interference dose response, HGIII-sPLA2 counter-screen. shares compounds with sPLA2-III inh. BODIPY FL product fluorescence interference, cell-free. IC50, µM. 240 tested, under 10 active. AID 743455;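 active = IC50 at or below 10 µM; inactive = IC50 above 10 µM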
* = called active by the depositor; ? = inconclusive; . = not tested or not shown.

SMILES | SR-BI uptake up | SR-BI HDL uptake | sPLA2-III inh | ARNT-TACC3 inh | NSD2 HMT inh | Xi reactivation | sPLA2 confirm | BODIPY interf | others
CCc1ccc(S(=O)(=O)NCc2csc(C)n2)s1 | 8 | -8 | 22* | -1 | 19 | . | -2 | -5
CS(=O)(=O)N1CCN(c2nc3ccc(Cl)cc3s2)CC1 | -8 | 8 | 23* | -9 | 5 | 0 | -3 | -7
Cc1cccc(/C=N/NC(=O)c2c(-c3ccccc3)noc2C)c1O | -102 | 102* | 34* | 3 | 1 | 0 | 16 | -1
O=C1Nc2ccc(Br)cc2/C1=C/C(=O)c1ccc2c(c1)OCO2 | -75 | 75* | 26* | -8 | 2 | 0 | 42* | 14*
CCC(C)NC(=O)CCSc1ccc(C)cc1 (configuration not stated) | 19 | -19 | 19* | 6 | -3 | 1 | 1 | -4
COC(=O)C(NC(C)=O)(Nc1ccc(C)cn1)C(F)(F)F (configuration not stated) | 2 | -2 | 20* | 5 | -2 | 0 | 4 | -6
CCCCOC(=O)CSc1nc2c(c(=O)[nH]c(=O)n2C)n1C/C=C(\C)Cl | -10 | 10 | 7 | -19 | 3 | . | . | .
Nc1n[nH]c(CO)n1 | 0 | 0 | 2 | -9 | 0 | 0 | . | .
CCCC(=O)NC(c1ccc(C(C)C)cc1)c1ccc2cccnc2c1O (configuration not stated) | -22 | 22 | 20* | -2 | 1 | 0 | 18 | -12
O=C(NC(=S)NCCN1CCOCC1)c1ccccc1Cl | 3 | -3 | 5 | 23 | 2 | . | . | .
COc1ccc(C(=O)N/N=C(\C)CC(=O)Nc2ccc(N(C)C)cc2)c(OC)c1 | -49 | 49 | 6 | 7 | 1 | 0 | . | .
O=C(N1CCOCC1)C12CC3CC(C1)CC(n1cnc(Cl)n1)(C3)C2 | 8 | -8 | 21* | -4 | -5 | 0 | 1 | -3
CCC(=O)Nc1ccc(Cl)c(NC(=O)c2ccccc2OC)c1 | -6 | 6 | -2 | . | -3 | 0 | . | .
CC(C)CC(=O)NC(=S)NNC(=O)c1ccc(NC(=O)C2CCCCC2)cc1 | 1 | -1 | 21* | 68* | -1 | 0 | 37* | -10 | BODIPY interf DR=>122
O=C(C[C@H]1CC[C@H](NC(=O)c2ccccc2)[C@@H](CO)O1)Nc1ccc(-c2ccccc2)cc1 | . | . | . | -12 | . | 0 | . | .
O=C(C[C@@H]1CC[C@@H]2[C@H](COC[C@@H](O)CN2Cc2ccc3c(c2)OCO3)O1)N1CCOCC1 | . | . | . | 0 | . | 0 | . | .
O=C(C[C@@H]1CC[C@H]2[C@@H](COC[C@@H](O)CN2CCC(F)(F)F)O1)NCc1ccc2c(c1)OCO2 | . | . | . | -17 | . | 0 | . | .
COc1ccc(-c2nnn(CC(=O)N(C3CCCC3)C(C)C(=O)NC3CCCC3)n2)cc1OC (configuration not stated) | -52 | 52 | -1 | -2 | 4 | . | . | .
CCOc1ccc(C(=O)Nc2cccc(-n3cnnn3)c2)cc1OCC | -68 | 68 | -3 | 5 | 5 | 0 | . | .
COc1ccccc1N(C(C)=O)C1=C(Cl)C(=O)c2ccccc2C1=O | . | . | 21* | . | 37 | 0 | 38* | 6 | BODIPY interf DR=>122
CC1(C)CC(=O)C(Sc2ccccc2C(=O)O)=C(O)C1 | 6 | -6 | 23* | 5 | -2 | 0 | 3 | -8
CCN(CC)c1ccc(S(=O)(=O)Nc2cc(Cl)ccc2Cl)cc1NC(=S)NC(=O)C1CCCC1 | 33 | -33 | -93 | -1 | 0 | 0 | . | .
C=CCn1c(=S)[nH]c2ccc(Br)cc2c1=O | -9 | 9 | 20* | 2 | -2 | . | 21* | 2
C[C@@H]1CCCCO[C@@H](CN(C)CC2CCCCC2)[C@H](C)CN([C@H](C)CO)C(=O)c2cc(NC(=O)Nc3ccc4c(c3)OCO4)ccc2O1 | . | . | . | 34 | . | 0 | . | .
CC(C)C12CN(C(=O)c3ccccc3[N+](=O)[O-])CC(C(C)C)(CN(C(=O)c3ccccc3[N+](=O)[O-])C1)C2=O | 6 | -6 | 10 | 4 | 1 | 0 | . | .
SMILES | SR-BI uptake up | SR-BI HDL uptake | sPLA2-III inh | ARNT-TACC3 inh | NSD2 HMT inh | Xi reactivation | sPLA2 confirm | BODIPY interf | others
Cc1noc(C)c1NC(=O)Nc1cccc2c1O[C@@H](CN(C)C(=O)Nc1ccc(C(F)(F)F)cc1)[C@H](C)CN([C@H](C)CO)C2=O | . | . | . | 1 | . | 1 | . | .
CCN(CC)c1ccc(/C=C/c2cc(-c3ccccc3)c3ccccc3n2)cc1 | -52 | 52 | 25* | -25 | -11 | 95* | -22 | 5
O=C(C1CCCC1)N1C[C@@H]2[C@H](c3ccccc31)[C@@H](CO)N2C(=O)Cc1ccccn1 | . | . | . | 22 | . | 0 | . | .
Cc1cccc(-n2c(-c3ccoc3C)n[nH]c2=S)c1 | 30 | -30 | 20* | -7 | 2 | 0 | 36* | -1 | BODIPY interf DR=>122
N#C/C(=C\c1ccc(-c2ccc(F)cc2)o1)C(=O)Nc1nc(-c2cccs2)cs1 | -57 | 57 | -6 | 3 | 0 | 0 | . | .
O=C(c1ccncc1)N1CCN(S(=O)(=O)c2cccc(Cl)c2)CC1 | -8 | 8 | 2 | -2 | 2 | 0 | . | .
O=C(CN1C(=O)C2CC=CCC2C1=O)NC1CCCCC1 (configuration not stated) | 19 | -19 | 1 | -2 | -10 | 0 | . | .
O=C(NC(=O)N1CCCCCC1)c1ccc(Cl)cc1 | 13 | -13 | 6 | 0 | -2 | 0 | . | .
Nc1[nH]nc2nc(N3CCCC3)nc(-c3ccccc3)c12 | 13 | -13 | 1 | -2 | -1 | . | . | .
O=C(NNC(=O)c1ccc2ccccc2c1O)c1ccccc1Cl | -35 | 35 | 31* | . | 2 | . | 37* | 3 | BODIPY interf DR=>122
Oc1ccccc1-c1n[nH]c(=S)n1Cc1ccccc1 | ? | -65 | 17 | -2 | 0 | 0 | . | .
CCCCOc1ccc(CSc2nnc(C)n2N)cc1[N+](=O)[O-] | -14 | 14 | 7 | . | -1 | 0 | . | .
CCn1c(-c2cccn(Cc3ccc(Cl)cc3Cl)c2=O)n[nH]c1=S | -2 | 2 | 21* | -14 | 2 | 0 | 33* | -2 | BODIPY interf DR=>122
